# Compound activity as filed in PubChem BioAssay.
# CCR6 antag: antagonists of human CCR6 receptor; P51684; inhibition, % at 20 µM; CHO-K1 CCR6 PathHunter beta-arrestin, luminescence, CCL20-stimulated; 340,000 compounds, 0.49% hits;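 active means compounds whose inhibition of the agonist-driven luminescence signal at 20 µM reaches about 50%, limit read from the data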;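 further: cells stimulated with CCL20 at 14 nM final; plate controls were DMSO with CCL20 for no effect and DMSO without agonist for full effect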
# EBI2 antag: blocks human EBI2 receptor beta-arrestin signaling | EBI2 beta-arrestin recruitment, luminescence, 7a,25-OHC stimulated | 360,000 compounds, 0.81% hits | P32249 | inhibition, % at 5 µM; in the data active means inhibition above about 38%;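 further: enzyme fragment complementation signal reports receptor beta-arrestin coupling in cells; 0% = agonist plus DMSO wells and 100% = wells without agonist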
# APJ ag: activates the human apelin receptor APJ; P35414; CHO-K1 APJ PathHunter beta-arrestin, luminescence; 0% DMSO wells, 100% apelin; activation, % at 20 µM; 330,000 compounds, 0.11% hits;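 active means activation more than six SD over the plate average, tested at 20 µM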;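 further: 0% = DMSO alone and 100% = apelin-13 at 10 nM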
#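 Incubation: overnight seeding, 90 min compound at 25 °C, 1 h detection; test system: PathHunter CHO-K1 APJ (AGTRL-1) beta-arrestin reporter cells; amount: 1000 cells/well; doses: one dose, 20 µM compound, 1% DMSO; measured by: beta-gal luminescence; measure: agonist-driven arrestin binding to APJ; benchmarks: negative DMSO alone, positive Apelin-13 at 10 nM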
# APJ antag: antagonists of human APJ apelin receptor; P35414; CHO-K1 APJ beta-arrestin complementation, luminescence; inhibition, % at 20 µM; 330,000 compounds, 0.32% hits;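 active means inhibition above about 40% at 20 µM, limit read from the data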;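 further: cells challenged with 10 nM apelin-13 agonist together with compound; plate controls were apelin-13 plus DMSO wells for no effect and DMSO wells lacking apelin-13 for full effect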
# CXCR6 block: blocks human CXCR6 beta-arrestin recruitment. O00574. CHO-K1 PathHunter CXCR6 beta-arrestin, luminescence. inhibition, % at 20 µM. 360,000 compounds, 0.36% hits; in the data active means inhibition above about 34%, passing the limit was not always enough;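 further: antagonist mode with CXCL16 agonist at 10 nM final; 0% = 10 nM CXCL16 with DMSO and 100% = unstimulated wells without agonist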
# B2AR ag: human beta-2 adrenergic receptor agonism by FAP | P07550 | Am2.2-beta2AR cells, FAP receptor internalization, flow cytometry | response, % (no concentration beside the values) | 340,000 compounds, 0.43% hits | AID 504454;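 active means response above a set limit, near 3 SD of response in nonfluorescent compounds, cut at about 42% in these data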
# Target sequence (P07550 whole entry, looked up): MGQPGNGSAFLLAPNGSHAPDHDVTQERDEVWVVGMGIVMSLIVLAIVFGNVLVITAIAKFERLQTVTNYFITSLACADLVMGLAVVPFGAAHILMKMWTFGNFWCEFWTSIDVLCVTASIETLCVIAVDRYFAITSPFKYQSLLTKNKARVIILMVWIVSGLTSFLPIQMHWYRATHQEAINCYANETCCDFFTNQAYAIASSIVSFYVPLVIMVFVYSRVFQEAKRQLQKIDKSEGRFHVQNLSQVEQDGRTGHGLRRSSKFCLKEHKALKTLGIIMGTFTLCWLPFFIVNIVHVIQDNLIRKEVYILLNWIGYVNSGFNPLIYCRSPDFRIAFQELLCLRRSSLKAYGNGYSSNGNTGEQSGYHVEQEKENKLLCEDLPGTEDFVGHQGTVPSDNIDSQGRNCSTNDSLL
# Beta2AR ag CP1: activates human beta-2 adrenergic receptor; shares compounds with B2AR ag; Am2.2-beta2AR cells, FAP surface receptor, flow cytometry; hits give low values; percent response (surface receptor), % at 10 µM; 1,100 compounds, 25% hits; AID 540358;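 active means surface receptor percent response at or below 58%, roughly 3 SD from nonfluorescent compounds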
# FAP fluor counter: counter-screen for beta-2AR agonists: fluorescence in Am2.2 cells; shares compounds with B2AR ag; FAP fluorogen flow cytometry, fluorescence counterscreen; hits give low values; calls only at 10 µM; 1,100 tested, under 10 active; AID 588765;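 active means percent response below a set limit in fluorescence channel 1 and below 50% in channel 8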
# Numbers without * were called inactive; i = inactive; · = no result shown; ! = repeats disagree. The list is not random: actives were taken first. Their share in the collection is about 1.8%.
SMILES,CCR6 antag,EBI2 antag,APJ ag,APJ antag,CXCR6 block,B2AR ag,Beta2AR ag CP1,FAP fluor counter
COC(=O)C1Cc2ccccc2CN1S(=O)(=O)c1ccc(C)cc1 (configuration not stated),0,8,1,-10,7,0,·,·
CC(C)(C)NC(=S)NNC(=O)c1cccc(Br)c1,20,14,-3,15,5,-11,113,i
CC1CCCC(C)N1CCOc1cc(N)ccc1C#N (configuration not stated),4,-6,·,·,-5,-4,·,·
COc1ccccc1C(C)Nc1nc(-c2cccnc2)nc2ccccc12 (configuration not stated),9,5,-2,3,1,8,112,i
COCCCNC(=O)c1cccc2c(-c3cccc(C(N)=O)c3)coc12,·,-9,·,·,0,·,·,·
CN(C)/C=C1\C(=O)ON=C1c1ccccc1,3,-11,-6,0,-12,10,·,·
CC(=O)c1cc2cccc(OC3(C)CCN(Cc4ccc5ccccc5c4)C3)c2o1 (configuration not stated),·,-4,·,·,-8,·,·,·
CN(C)C(CNC(=O)Cc1cccc(C(F)(F)F)c1)c1ccccc1 (configuration not stated),19,7,-2,2,0,1,·,·
O=C1Nc2ccccc2/C1=N\N=C\c1ccc(O)c(O)c1,35,0,-1,34,32,6,·,·
O=C(CC(O)c1ccncc1)c1ccccc1O (configuration not stated),3,11,·,·,10,-1,·,·
CCc1ccc(CNC(=O)c2ccc(NC(=O)C3=CSCCO3)cc2)cc1,-8,19,9,-2,-3,102*,27*,i
COc1cccc(CNc2nc(-c3cccnc3)nc3ccccc23)c1,14,19,-3,9,4,-1,156,i
CC(=O)c1ccc(OCCCC(=O)Nc2cc(S(=O)(=O)N3CCCCC3)ccc2C)cc1,10,-2,0,-8,-5,3,·,·
CC(C)(C)c1ccc(OCC(=O)Nc2ccc(-c3nc4cccnc4o3)cc2)cc1,11,-16,1,7,-4,110*,40*,i
Cc1cccc(C)c1OCC(=O)N/N=C/c1cccnc1,3,-2,-2,2,-4,-7,·,·
Cn1c(=N)n(CC(=O)c2ccc(Br)cc2)c2ccccc21,4,32,4,15,-2,43*,16*,i
Oc1ccccc1/C=N/Nc1nc2ccccc2o1,0,12,-2,-10,1,9,122,i
Cc1ccccc1N1CC(=O)N(c2ccccc2C)CC1=O,1,-3,-1,-4,7,4,·,·
Cc1ccc(-c2nnn(CC(=O)Nc3ccccc3N3CCOCC3)n2)cc1,11,2,-1,-2,-6,23,·,·
Cc1noc(C)c1S(=O)(=O)NC(=O)C1(C)CCN1C(=O)C1(c2ccc(Cl)cc2)CC1 (configuration not stated),·,-2,·,·,1,·,·,·
Cc1cc(S(=O)(=O)N2CCCC2)ccc1OCC(=O)Nc1ccccc1,-4,3,-2,-1,0,7,104,i
O=C(c1cc(-c2ccc(Cl)cc2)n(-c2cc(Cl)ccc2Cl)n1)N1CCOCC1,11,10,-3,7,17,62*,129,i
O=C(Nc1cccc(F)c1)C1CCN(C(=O)NCc2ccccc2)CC1,13,4,-2,4,3,0,·,·
O=C(Cn1nnc(-c2ccccc2)n1)Nc1ccccc1N1CCOCC1,8,-1,0,-2,-7,-19,43*,i
Cc1cc(C)c2nc(N3C(=O)C(O)=C(C(=O)c4ccco4)C3c3cccc(O)c3)sc2c1 (configuration not stated),6,10,-4,7,1,3,·,·
SMILES,CCR6 antag,EBI2 antag,APJ ag,APJ antag,CXCR6 block,B2AR ag,Beta2AR ag CP1,FAP fluor counter
CCCCOC(=O)c1ccc(Nc2ncnc3nc[nH]c23)cc1,-1,16,-3,20,-2,-1,·,·
CCOC(=O)C1=C(CSc2nccn2C)NC(=O)NC1c1cc(C)ccc1C (configuration not stated),5,5,-4,-17,7,-10,·,·
Cc1ccc(C(=O)N2CCN(Cc3ccccc3)CC2)cc1S(=O)(=O)N1CCOCC1,4,3,0,3,-1,18,·,·
C=CCN1C(=O)c2oc3ccccc3c(=O)c2C1c1ccc(O)c(OC)c1 (configuration not stated),-3,3,-1,7,1,-14,123,i
CC(NC(=O)c1cc(COc2ccc3ncccc3c2)on1)c1ccc(F)cc1 (configuration not stated),11,3,1,-15,-17,45*,57*,i
CCCCOc1cccc(C(=O)Nc2ccc(NC(=O)c3ccco3)cc2)c1,4,4,1,2,22,69*,35*,i
Cc1cc(C)c(C#N)c(SCC(O)CS(=O)(=O)Cc2ccccc2)n1 (configuration not stated),-6,5,0,2,-4,5,·,·
CC(=O)Nc1ccc(-c2ccnc3c2CC(C(=O)Nc2cccc(N(C)C)c2)O3)cc1 (configuration not stated),·,-6,·,·,-6,·,·,·
Cc1cccc(S(=O)C(c2ccccc2)c2ccccc2)c1 (configuration not stated),18,8,·,·,7,6,·,·
COc1ccc(S(=O)(=O)Nc2cc(SCC(=O)O)c(O)c3ccccc23)cc1,6,-3,-1,-30,8,8,·,·
O=C(c1ccc(-c2nnc(Nc3ccccc3)c3ccccc23)cc1)N1C[C@H]2C[C@H](C1)c1cccc(=O)n1C2,-5,-8,-1,-12,-5,7,79,i
CCOc1ccc(NC(=O)CNC(=O)c2nn(-c3ccc(OC)c(OC)c3)c(=O)c3ccccc23)cc1,-1,-4,4,10,-5,54*,67,i
